Measured values from ChEMBL document CHEMBL1153726, “Synthesis and anticancer activity of sclerophytin-inspired hydroisobenzofurans” (Bioorg Med Chem Lett, 2009).

Experiments:
Type in all cases: functional
MDA-MB-468 [1] = experiment: Growth inhibition of human MDA-MB-468 cells at 1 nM after 96 hrs by MTT assay; parameters: scale not given: the % may be the effect or the level left
NCI-H460 = experiment: Growth inhibition of human NCI-H460 cells at 1 nM after 96 hrs by MTT assay; parameters: scale not given: the % may be the effect or the level left
HL-60(TB) = experiment: Growth inhibition of human HL-60(TB) cells at 1 nM after 96 hrs by MTT assay; parameters: scale not given: the % may be the effect or the level left
MDA-MB-468 [2] = experiment: Growth inhibition of human MDA-MB-468 cells at 10 uM after 96 hrs by MTT assay; parameters: scale not given: the % may be the effect or the level left
RXF 393 = experiment: Growth inhibition of human RXF393 cells at 10 uM after 96 hrs by MTT assay; parameters: scale not given: the % may be the effect or the level left
786-0 = experiment: Growth inhibition of human 786-0 cells at 10 uM after 96 hrs by MTT assay; parameters: scale not given: the % may be the effect or the level left
OVCAR-8 = experiment: Growth inhibition of human OVCAR8 cells at 10 uM after 96 hrs by MTT assay; parameters: scale not given: the % may be the effect or the level left
OVCAR-4 [3] = experiment: Growth inhibition of human OVCAR4 cells at 10 uM after 96 hrs by MTT assay; parameters: scale not given: the % may be the effect or the level left
UACC-257 = experiment: Growth inhibition of human UACC257 cells at 10 uM after 96 hrs by MTT assay; parameters: scale not given: the % may be the effect or the level left
U-251 = experiment: Growth inhibition of human U251 cells at 10 uM after 96 hrs by MTT assay; parameters: scale not given: the % may be the effect or the level left
SNB-19 = experiment: Growth inhibition of human SNB19 cells at 10 uM after 96 hrs by MTT assay; parameters: scale not given: the % may be the effect or the level left
SF-539 [4] = experiment: Growth inhibition of human SF539 cells at 10 uM after 96 hrs by MTT assay; parameters: scale not given: the % may be the effect or the level left
K562 = experiment: Growth inhibition of human K562 cells at 10 uM after 96 hrs by MTT assay; parameters: scale not given: the % may be the effect or the level left
HCT-15 = experiment: Growth inhibition of human HCT15 cells after 96 hrs by MTT assay; conditions: HCT-15, 96 h
Summary of the method: (§1)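 Run in the NCI 60 human tumour cell line panel as a five-dose assay. GI50 and LC50 were reported for each cell line.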

HT-29 = experiment: Growth inhibition of human HT-29 cells at 10 nM after 96 hrs by MTT assay; parameters: scale not given: the % may be the effect or the level left
SNB-75 = experiment: Growth inhibition of human SNB75 cells after 96 hrs by MTT assay; conditions: SNB-75, 96 h
Summary of the method: (§2)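 Tested in the NCI 60-cell-line panel in five-dose format; GI50 and LC50 values reported for each cell line.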

LOX IMVI = experiment: Growth inhibition of human LOXIMVI cells after 96 hrs by MTT assay; summary of the method: as §1
SK-MEL-5 [5] = experiment: Growth inhibition of human SK-MEL-5 cells after 96 hrs by MTT assay; conditions: SK-MEL-5, 96 h; summary of the method: as §2
OVCAR-5 = experiment: Growth inhibition of human OVCAR5 cells after 96 hrs by MTT assay; conditions: OVCAR-5, 96 h; summary of the method: as §2
NCI/ADR-RES = experiment: Growth inhibition of human NCI/ADR-RES cells after 96 hrs by MTT assay; summary of the method: as §1
UO-31 = experiment: Growth inhibition of human UO31 cells after 96 hrs by MTT assay; conditions: UO-31, 96 h; summary of the method: as §2
PC-3 = experiment: Growth inhibition of human PC3 cells after 96 hrs by MTT assay; conditions: PC-3, 96 h; summary of the method: as §2
T47D = experiment: Growth inhibition of human T47D cells after 96 hrs by MTT assay; summary of the method: as §2
[6] = Growth inhibition of human RPMI8266 cells at 10 nM after 96 hrs by MTT assay; parameters: scale not given: the % may be the effect or the level left
A549 = experiment: Growth inhibition of human A549 cells after 96 hrs by MTT assay; conditions: A549, 96 h
DU-145 = experiment: Growth inhibition of human DU145 cells at 1 uM after 96 hrs by MTT assay; parameters: scale not given: the % may be the effect or the level left
SK-OV-3 = experiment: Growth inhibition of human SKOV3 cells at 1 uM after 96 hrs by MTT assay; parameters: scale not given: the % may be the effect or the level left
OVCAR-4 [7] = experiment: Growth inhibition of human OVCAR4 cells at 1 uM after 96 hrs by MTT assay; parameters: scale not given: the % may be the effect or the level left
BT-549 = experiment: Growth inhibition of human BT549 cells at 100 nM after 96 hrs by MTT assay; parameters: scale not given: the % may be the effect or the level left
HOP-62 [8] = experiment: Growth inhibition of human HOP62 cells at 100 nM after 96 hrs by MTT assay; parameters: scale not given: the % may be the effect or the level left
SK-MEL-5 [9] = experiment: Growth inhibition of human SK-MEL-5 cells at 10 nM after 96 hrs by MTT assay; parameters: scale not given: the % may be the effect or the level left
NCI-H522 = experiment: Growth inhibition of human NCI-H522 cells at 10 nM after 96 hrs by MTT assay; parameters: scale not given: the % may be the effect or the level left
HOP-92 = experiment: Growth inhibition of human HOP92 cells at 10 nM after 96 hrs by MTT assay; parameters: scale not given: the % may be the effect or the level left
SF-539 [10] = experiment: Growth inhibition of human SF539 cells at 1 uM after 96 hrs by MTT assay; parameters: scale not given: the % may be the effect or the level left
HOP-62 [11] = experiment: Growth inhibition of human HOP62 cells at 1 uM after 96 hrs by MTT assay; parameters: scale not given: the % may be the effect or the level left
MOLT-4 = experiment: Growth inhibition of human MOLT4 cells at 1 uM after 96 hrs by MTT assay; parameters: scale not given: the % may be the effect or the level left
[12] = read-out: LC50 (the source's name)
[13] = read-out: Log10GI50 (converted)
[14] = read-out: Log10LC50 (converted)

For `C=C(C)[C@H]1CC=C(C)C2=CO[C@@H](c3ccccc3F)[C@@H]21`, the Activity (MDA-MB-468 [1]) was 93%, the Activity (NCI-H460) was 97% and the Activity (HL-60(TB)) was 104%. The Activity (MDA-MB-468 [2]) was 102.71%, the Activity (RXF 393) was 98.38% and the Activity (786-0) was 93.62%. For the same compound, the Activity (OVCAR-8) was 94.8%, the Activity (OVCAR-4 [3]) was 88.01% and the Activity (UACC-257) was 76.82%. The Activity (U-251) was 97.35%, the Activity (SNB-19) was 82.9% and the Activity (SF-539 [4]) was 92.75%. The Activity (K562) was 67.84%, the GI50 (HCT-15; read-out: GI50) was 4.38 µM and the CC50 (HCT-15; [12]) was 51 µM. The GI50 (HCT-15; [13]) was 4.37 µM, the CC50 (HCT-15; [14]) was 51.3 µM and the TGI (HCT-15; read-out: Log10TGI (converted)) was 18.6 µM. It also gave a TGI (HCT-15; read-out: TGI) of 18.6 µM, an Activity (HT-29) of 92% and a GI50 (SNB-75; read-out: GI50) of 4.94 µM. It also gave an LC50 (SNB-75; read-out: LC50) of 56.9 µM, a GI50 (SNB-75; [13]) of 4.9 µM and an LC50 (SNB-75; [14]) of 57.5 µM. The TGI (SNB-75; read-out: Log10TGI (converted)) was 20.4 µM, the TGI (SNB-75; read-out: TGI) was 20.5 µM and the GI50 (LOX IMVI; read-out: GI50) was 4.3 µM. For the same compound, the CC50 (LOX IMVI; [12]) was 55.4 µM, the GI50 (LOX IMVI; [13]) was 4.27 µM and the CC50 (LOX IMVI; [14]) was 55 µM. The TGI (LOX IMVI; read-out: Log10TGI (converted)) was 20 µM, the TGI (LOX IMVI; read-out: TGI) was 19.8 µM and the GI50 (SK-MEL-5 [5]; read-out: GI50) was 2.48 µM. The CC50 (SK-MEL-5 [5]; [12]) was 38.6 µM, the GI50 (SK-MEL-5 [5]; [13]) was 2.51 µM and the CC50 (SK-MEL-5 [5]; [14]) was 38.9 µM. It also gave a TGI (SK-MEL-5 [5]; read-out: Log10TGI (converted)) of 14.8 µM, a TGI (SK-MEL-5 [5]; read-out: TGI) of 14.9 µM and a GI50 (OVCAR-5; read-out: GI50) of 23.6 µM. The LC50 (50% lethal concentration) (OVCAR-5; read-out: LC50) was 72.3 µM, the GI50 (OVCAR-5; [13]) was 23.4 µM and the LC50 (50% lethal concentration) (OVCAR-5; [14]) was 72.4 µM. It also gave a TGI (OVCAR-5; read-out: Log10TGI (converted)) of 41.7 µM, a TGI (OVCAR-5; read-out: TGI) of 41.3 µM and a GI50 (NCI/ADR-RES; read-out: GI50) of 3.67 µM. For the same compound, the CC50 (NCI/ADR-RES; [12]) was 56.1 µM, the GI50 (NCI/ADR-RES; [13]) was 3.63 µM and the CC50 (NCI/ADR-RES; [14]) was 56.2 µM. It also gave a TGI (NCI/ADR-RES; read-out: Log10TGI (converted)) of 17.8 µM, a TGI (NCI/ADR-RES; read-out: TGI) of 17.9 µM and a GI50 (UO-31; read-out: GI50) of 6.32 µM. It also gave a CC50 (UO-31; [12]) of 49.2 µM, a GI50 (UO-31; [13]) of 6.31 µM and a CC50 (UO-31; [14]) of 49 µM. It also gave a TGI (UO-31; read-out: Log10TGI (converted)) of 20.9 µM, a TGI (UO-31; read-out: TGI) of 20.8 µM and a GI50 (PC-3; read-out: GI50) of 2.49 µM. It also gave a CC50 (PC-3; [12]) of 57.2 µM, a GI50 (PC-3; [13]) of 2.51 µM and a CC50 (PC-3; [14]) of 57.5 µM. It also gave a TGI (PC-3; read-out: Log10TGI (converted)) of 16.6 µM, a TGI (PC-3; read-out: TGI) of 16.5 µM and a GI50 (T47D; read-out: GI50) of 2.24 µM. For the same compound, the CC50 (T47D; [12]) was > 100 µM, the GI50 (T47D; [13]) was 2.24 µM and the CC50 (T47D; [14]) was > 100 µM. For the same compound, the TGI (T47D; read-out: Log10TGI (converted)) was 11 µM, the TGI (T47D; read-out: TGI) was 11.1 µM and the Activity [6] was 56%. For the same compound, the GI50 (A549; read-out: GI50) was 6.17 µM, the CC50 (A549; [12]) was > 100 µM and the GI50 (A549; [13]) was 6.17 µM. For the same compound, the CC50 (A549; [14]) was > 100 µM, the TGI (A549; read-out: Log10TGI (converted)) was 30.2 µM and the TGI (A549; read-out: TGI) was 30.1 µM. For the same compound, the Activity (DU-145) was 37%, the Activity (SK-OV-3) was 59% and the Activity (OVCAR-4 [7]) was 33%. The Activity (BT-549) was 67%, the Activity (HOP-62 [8]) was 98% and the Activity (SK-MEL-5 [9]) was 88%. The Activity (NCI-H522) was 77%, the Activity (HOP-92) was 69% and the Activity (SF-539 [10]) was 43%. It also gave an Activity (HOP-62 [11]) of 51% and an Activity (MOLT-4) of -15%.
